Columns and labels:
[1] = test system: panel of human malignant cell lines; test: Correlation of antiproliferative activity with anti‐IGF‐1 antibody KM1468; type: cell-based; details: range of human malignant cell lines (Fig. S1a)
[2] = biological target: AurB (Homo sapiens, UniProt Q96GD4); test: Kinase inhibition profiling at 100 nmol/L; type: biochemical; details: read-out: Inhibition at 100 nmol/L
[3] = test system: HT‐29/GFP human colon cancer cells; test: Flow cytometric cell cycle analysis; type: cell-based
[4] = test system: SCID mice; test: Hyperglycemia and hyperinsulinemia in mice; type: in vivo, mouse; details: oral 10, 20, 40, 80 mg/kg
[5] = ref Kyowa Hakko Kirin Co., Ltd, Tokyo, unpublished data; cited from earlier work
[6] = Plasma protein binding, equilibrium dialysis; type: in vitro ADME; details: human, pH 7.2
[7] = biological target: EGFR (Homo sapiens, UniProt P00533); test: Kinase inhibition profiling at 100 nmol/L; type: biochemical; details: read-out: Inhibition at 100 nmol/L
[8] = biological target: focal adhesion kinase (Homo sapiens, UniProt Q05397); test: Kinase inhibition profiling at 100 nmol/L; type: biochemical; details: read-out: Inhibition at 100 nmol/L
[9] = biological target: Met (Homo sapiens, UniProt P08581); test: Kinase inhibition profiling at 100 nmol/L; type: biochemical; details: read-out: Inhibition at 100 nmol/L
[10] = biological target: fms‐like tyrosine kinase‐1 (Homo sapiens, UniProt P17948); test: Kinase inhibition profiling at 100 nmol/L; type: biochemical; details: read-out: Inhibition at 100 nmol/L
[11] = biological target: kinase insert domain receptor (Homo sapiens, UniProt P35968); test: Kinase inhibition profiling at 100 nmol/L; type: biochemical; details: read-out: Inhibition at 100 nmol/L
[12] = test system: patients with advanced solid tumors; test: Phase I first-in-human study: pharmacodynamics; type: in vivo
Summary of the method: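 Open-label 3+3 dose-escalation/de-escalation study. After a 1-week observation period, the test compound was given orally once daily, continuously, after an overnight fast. On pharmacodynamic sampling days, fasting continued until 2 h post-dose. Plasma glucose and insulin were sampled between days 1 and 29, at pre-dose and at 1, 2 and 24 h post-dose. Only the fasting time points were evaluable.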

[13] = test system: human multiple myeloma cell lines (KMS‐12‐BM, LP‐1, NCI‐H929); test: Anti-proliferative activity; type: cell-based; details: 72 h
[14] = test system: patients with advanced solid tumors; test: Phase I first-in-human study: safety, tolerability, DLT, MTD; type: in vivo
Summary of the method: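 Open-label 3+3 dose-escalation/de-escalation; oral once-daily dosing under overnight fasting for 28 days, 1-week observation, then continuous; AEs graded by CTCAE v3.0 with attribution; DLTs included grade 3 fasting hyperglycemia, grade 3 non-fasting hyperglycemia >4 h, grade 4 hyperglycemia, grade ≥2 cardiac toxicity, other grade ≥3 non-hematologic events, grade 4 neutropenia >7 days, grade 4 thrombocytopenia.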

[15] = patients, 37.5 and 50 mg, 1 and 2 h post‐dose

AurB, sequence (Q96GD4 whole entry): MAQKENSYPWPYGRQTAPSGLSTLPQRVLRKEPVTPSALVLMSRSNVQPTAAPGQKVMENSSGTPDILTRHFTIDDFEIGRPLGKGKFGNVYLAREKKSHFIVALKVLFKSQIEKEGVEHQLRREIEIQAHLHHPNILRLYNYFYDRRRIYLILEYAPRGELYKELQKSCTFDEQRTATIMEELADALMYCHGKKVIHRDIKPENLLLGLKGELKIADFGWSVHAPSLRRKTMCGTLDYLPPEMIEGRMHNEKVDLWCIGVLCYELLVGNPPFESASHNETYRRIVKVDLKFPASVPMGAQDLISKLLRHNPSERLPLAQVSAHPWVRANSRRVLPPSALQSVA
AurB, sequence (Q9NQS7 803-916 partner limits assumed): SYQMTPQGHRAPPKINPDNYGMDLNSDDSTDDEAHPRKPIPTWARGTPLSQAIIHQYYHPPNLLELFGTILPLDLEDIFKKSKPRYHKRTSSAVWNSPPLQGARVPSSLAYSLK
kinase insert domain receptor, sequence (P35968 20-1356): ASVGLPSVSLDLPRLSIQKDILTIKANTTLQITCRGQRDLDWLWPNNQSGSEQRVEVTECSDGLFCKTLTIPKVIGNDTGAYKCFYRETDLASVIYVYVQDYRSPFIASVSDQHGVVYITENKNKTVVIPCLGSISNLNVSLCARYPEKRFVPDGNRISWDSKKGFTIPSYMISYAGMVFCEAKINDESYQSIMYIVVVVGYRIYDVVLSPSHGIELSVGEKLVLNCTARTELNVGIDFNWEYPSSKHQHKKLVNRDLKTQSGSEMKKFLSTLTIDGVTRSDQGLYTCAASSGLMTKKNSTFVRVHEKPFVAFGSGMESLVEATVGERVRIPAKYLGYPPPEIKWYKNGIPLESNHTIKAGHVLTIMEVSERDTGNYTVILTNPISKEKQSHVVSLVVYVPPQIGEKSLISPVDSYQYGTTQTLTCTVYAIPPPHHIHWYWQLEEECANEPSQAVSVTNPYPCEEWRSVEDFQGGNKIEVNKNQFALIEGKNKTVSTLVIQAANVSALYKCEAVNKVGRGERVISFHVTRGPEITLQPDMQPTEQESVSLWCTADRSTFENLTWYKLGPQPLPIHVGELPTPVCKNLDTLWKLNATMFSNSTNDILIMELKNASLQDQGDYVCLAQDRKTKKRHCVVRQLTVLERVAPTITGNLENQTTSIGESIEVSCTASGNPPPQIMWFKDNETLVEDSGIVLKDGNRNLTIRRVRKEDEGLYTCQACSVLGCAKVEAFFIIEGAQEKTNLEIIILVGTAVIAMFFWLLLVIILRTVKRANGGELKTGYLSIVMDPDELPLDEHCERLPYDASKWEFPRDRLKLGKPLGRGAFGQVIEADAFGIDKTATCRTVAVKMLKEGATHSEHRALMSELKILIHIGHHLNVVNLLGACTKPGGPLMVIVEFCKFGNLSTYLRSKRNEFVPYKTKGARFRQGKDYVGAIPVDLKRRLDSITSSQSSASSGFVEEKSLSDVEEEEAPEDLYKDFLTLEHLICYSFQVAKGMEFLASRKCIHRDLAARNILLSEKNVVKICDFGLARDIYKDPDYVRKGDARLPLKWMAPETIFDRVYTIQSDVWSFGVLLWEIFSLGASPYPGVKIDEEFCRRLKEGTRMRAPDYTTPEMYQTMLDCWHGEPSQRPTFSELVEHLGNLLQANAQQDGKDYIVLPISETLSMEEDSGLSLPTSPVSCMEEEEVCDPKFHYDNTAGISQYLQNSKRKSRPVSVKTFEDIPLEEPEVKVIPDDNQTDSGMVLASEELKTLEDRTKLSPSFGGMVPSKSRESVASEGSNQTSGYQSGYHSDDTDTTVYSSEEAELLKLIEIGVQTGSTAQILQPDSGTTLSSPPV
EGFR, sequence (P00533 25-1210): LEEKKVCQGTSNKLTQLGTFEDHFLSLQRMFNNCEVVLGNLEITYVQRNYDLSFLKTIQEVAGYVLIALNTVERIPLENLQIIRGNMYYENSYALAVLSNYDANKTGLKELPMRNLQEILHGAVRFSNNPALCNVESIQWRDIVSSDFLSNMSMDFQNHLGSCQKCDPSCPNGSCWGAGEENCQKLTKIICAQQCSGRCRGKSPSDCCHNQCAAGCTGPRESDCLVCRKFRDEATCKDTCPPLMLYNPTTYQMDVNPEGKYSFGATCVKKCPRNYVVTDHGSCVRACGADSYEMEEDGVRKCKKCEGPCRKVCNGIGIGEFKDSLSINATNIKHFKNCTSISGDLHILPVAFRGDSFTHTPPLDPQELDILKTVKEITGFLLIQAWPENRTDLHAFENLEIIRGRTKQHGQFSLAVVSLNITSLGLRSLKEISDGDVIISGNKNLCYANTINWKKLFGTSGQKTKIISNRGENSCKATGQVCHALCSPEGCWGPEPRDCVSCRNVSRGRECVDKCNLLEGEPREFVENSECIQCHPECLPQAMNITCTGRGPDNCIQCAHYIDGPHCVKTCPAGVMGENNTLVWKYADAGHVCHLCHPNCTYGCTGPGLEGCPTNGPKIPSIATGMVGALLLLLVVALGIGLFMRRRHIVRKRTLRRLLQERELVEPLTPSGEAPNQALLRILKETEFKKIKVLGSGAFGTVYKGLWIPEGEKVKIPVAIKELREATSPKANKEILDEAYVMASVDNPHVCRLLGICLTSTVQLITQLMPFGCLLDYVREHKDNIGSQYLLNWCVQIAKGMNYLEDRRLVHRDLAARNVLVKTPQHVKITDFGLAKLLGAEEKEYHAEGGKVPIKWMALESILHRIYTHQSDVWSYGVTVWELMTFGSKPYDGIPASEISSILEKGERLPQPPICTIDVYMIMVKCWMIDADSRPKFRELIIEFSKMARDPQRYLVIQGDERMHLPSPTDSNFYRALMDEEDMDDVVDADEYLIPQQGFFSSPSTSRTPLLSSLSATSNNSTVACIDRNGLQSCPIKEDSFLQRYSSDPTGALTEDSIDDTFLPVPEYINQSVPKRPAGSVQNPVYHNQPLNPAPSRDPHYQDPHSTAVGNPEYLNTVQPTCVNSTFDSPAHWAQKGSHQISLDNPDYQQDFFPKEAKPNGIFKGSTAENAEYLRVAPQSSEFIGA
focal adhesion kinase, sequence (Q05397 whole entry): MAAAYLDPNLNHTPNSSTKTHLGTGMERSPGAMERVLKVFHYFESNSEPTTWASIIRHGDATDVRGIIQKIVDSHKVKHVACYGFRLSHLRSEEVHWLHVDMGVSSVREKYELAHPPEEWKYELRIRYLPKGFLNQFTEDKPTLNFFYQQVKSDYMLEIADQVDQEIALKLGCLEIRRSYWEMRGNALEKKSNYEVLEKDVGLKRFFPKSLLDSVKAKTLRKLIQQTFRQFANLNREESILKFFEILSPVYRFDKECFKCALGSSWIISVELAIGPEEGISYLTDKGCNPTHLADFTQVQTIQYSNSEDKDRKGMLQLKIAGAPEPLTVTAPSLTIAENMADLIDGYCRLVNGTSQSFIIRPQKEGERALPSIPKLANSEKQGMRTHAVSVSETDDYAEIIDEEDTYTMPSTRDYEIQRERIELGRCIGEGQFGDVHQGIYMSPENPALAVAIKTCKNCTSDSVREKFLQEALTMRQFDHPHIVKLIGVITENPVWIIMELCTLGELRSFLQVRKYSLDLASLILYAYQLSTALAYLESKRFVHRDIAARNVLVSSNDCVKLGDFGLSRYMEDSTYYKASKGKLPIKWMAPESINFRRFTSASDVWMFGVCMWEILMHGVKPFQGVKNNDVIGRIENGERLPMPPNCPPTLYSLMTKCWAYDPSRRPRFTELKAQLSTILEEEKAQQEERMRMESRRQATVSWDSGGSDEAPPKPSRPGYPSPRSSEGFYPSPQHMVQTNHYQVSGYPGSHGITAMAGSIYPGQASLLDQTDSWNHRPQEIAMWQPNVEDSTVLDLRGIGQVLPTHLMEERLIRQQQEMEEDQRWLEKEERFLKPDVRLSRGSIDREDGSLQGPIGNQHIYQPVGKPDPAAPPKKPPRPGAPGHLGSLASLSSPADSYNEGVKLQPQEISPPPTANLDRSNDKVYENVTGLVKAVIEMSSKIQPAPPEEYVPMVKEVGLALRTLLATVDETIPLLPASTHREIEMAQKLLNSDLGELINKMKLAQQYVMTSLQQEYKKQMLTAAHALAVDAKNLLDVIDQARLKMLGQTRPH

## Cc1ccsc1C(=O)Nc1cc(CN2CCN(C(=O)CO)CC2)ccc1/C=C/c1n[nH]c2ccccc12 [KW‐2450]
[1]
  Correlation of degree of in vitro inhibition with that induced by anti‐IGF‐1 antibody KM1468: highly correlated
[2]
  inhibition at 0.1 µM: 76.8%
[3]; higher concentrations of 1200 and 2000 nmol/L
  Cell cycle distribution: G1 and G2/M phase accumulations
[3]; lower concentrations of 120 and 400 nmol/L
  Cell cycle distribution: G1 phase accumulation
[4]
  Plasma glucose level: elevated levels
  Plasma insulin level: elevated levels
[5]
  Protein bound: 98.5–99.0%
[6]
  fraction unbound at 6 h: 0.009 to 0.016
[7]
  inhibition at 0.1 µM: 2.5%
[8]
  inhibition at 0.1 µM: > 90%
[9]
  inhibition at 0.1 µM: 33.8%
[10]
  inhibition at 0.1 µM: > 90%
[11]
  inhibition at 0.1 µM: > 90%
[12]; 37.5‐mg cohort
  Patients with insulin values above the upper limit of quantitation (300 μU/mL): five
[12]; 50‐mg cohort
  Patients with insulin values above the upper limit of quantitation (300 μU/mL): three
[12]; [15]
  Fasting glucose: Elevations in fasting glucose
  Fasting insulin: Elevations
[13]
  GI50: 11 to 19 nM
[14]; 37.5 mg/day (n = 7)
  Anorexia, treatment‐related, Grade 1–2: 2 (28.6) No. of patients (%)
  Anorexia, treatment‐related, Grade 3: 0 (0.0) No. of patients (%)
  Constipation, treatment‐related, Grade 1–2: 1 (14.3) No. of patients (%)
  Constipation, treatment‐related, Grade 3: 0 (0.0) No. of patients (%)
  Decreased appetite, treatment‐related, Grade 1–2: 0 (0.0) No. of patients (%)
  Decreased appetite, treatment‐related, Grade 3: 0 (0.0) No. of patients (%)
  Diarrhea, treatment‐related, Grade 1–2: 0 (0.0) No. of patients (%)
  Diarrhea, treatment‐related, Grade 3: 0 (0.0) No. of patients (%)
  Dizziness, treatment‐related, Grade 1–2: 1 (14.3) No. of patients (%)
  Dizziness, treatment‐related, Grade 3: 0 (0.0) No. of patients (%)
  Fatigue, treatment‐related, Grade 1–2: 4 (57.1) No. of patients (%)
  Fatigue, treatment‐related, Grade 3: 0 (0.0) No. of patients (%)
  Hyperglycemia, treatment‐related, Grade 1–2: 1 (14.3) No. of patients (%)
  Hyperglycemia, treatment‐related, Grade 3: 0 (0.0) No. of patients (%)
  Mucosal inflammation, treatment‐related, Grade 1–2: 1 (14.3) No. of patients (%)
  Mucosal inflammation, treatment‐related, Grade 3: 0 (0.0) No. of patients (%)
  Nausea, treatment‐related, Grade 1–2: 2 (28.6) No. of patients (%)
  Nausea, treatment‐related, Grade 3: 0 (0.0) No. of patients (%)
  Pain, treatment‐related, Grade 1–2: 0 (0.0) No. of patients (%)
  Pain, treatment‐related, Grade 3: 0 (0.0) No. of patients (%)
  Rash, treatment‐related, Grade 1–2: 1 (14.3) No. of patients (%)
  Rash, treatment‐related, Grade 3: 1 (14.3) No. of patients (%)
  Vomiting, treatment‐related, Grade 1–2: 1 (14.3) No. of patients (%)
  Vomiting, treatment‐related, Grade 3: 0 (0.0) No. of patients (%)
[14]; 37.5 mg/day, one of seven patients, grade 3 rash
  Patients with dose‐limiting toxicity: 14.3%
[14]; 50 mg/day (n = 6)
  Anorexia, treatment‐related, Grade 1–2: 0 (0.0) No. of patients (%)
  Anorexia, treatment‐related, Grade 3: 0 (0.0) No. of patients (%)
  Constipation, treatment‐related, Grade 1–2: 1 (16.7) No. of patients (%)
  Constipation, treatment‐related, Grade 3: 0 (0.0) No. of patients (%)
  Decreased appetite, treatment‐related, Grade 1–2: 3 (50.0) No. of patients (%)
  Decreased appetite, treatment‐related, Grade 3: 0 (0.0) No. of patients (%)

Source: paper PMC4832855 (Cancer Science, 2016)
